Experimental data taken from ChEMBL document CHEMBL4837222, “Design and synthesis of novel benzothiophene analogs as selective estrogen receptor covalent antagonists against breast cancer” (Eur J Med Chem, 2021).

Tests used:
[1] = tested on: MCF7; test: Induction of apoptosis in human MCF7 cells assessed as late apoptotic cells at 5 uM incubated for 24 hrs by AnnexinV-FITC/propidium iodide staining based flow cytometric analysis (reference value: 0.7%); type: functional
[2] = Half life in rat liver microsomes; type: ADME, Microsome
[3] = tested on: MCF7; test: Induction of apoptosis in human MCF7 cells assessed as necrotic cells at 1 uM incubated for 24 hrs by AnnexinV-FITC/propidium iodide staining based flow cytometric analysis (reference value: 0.4%); type: functional
[4] = tested on: MCF7; test: Cell cycle arrest in human MCF7 cells assessed as accumulation at G0/G1 phase at 10 uM measured after 48 hrs by propidium iodide staining based flow cytometric analysis (reference value: 24.44%); type: functional
[5] = tested on: MCF7; test: Induction of apoptosis in human MCF7 cells assessed as necrotic cells at 10 uM incubated for 24 hrs by AnnexinV-FITC/propidium iodide staining based flow cytometric analysis (reference value: 0.4%); type: functional
[6] = tested on: MDA-MB-231; test: Antiproliferative activity against human MDA-MB-231 cells assessed as reduction in cell growth incubated for 48 hrs by CCK8 assay; type: functional, cell-based; details: MDA-MB-231, 48 h
Method in brief: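 CCK-8 viability assay. Cells seeded at 4000/well in 10% FBS medium for 24 h, then given compound diluted from DMSO stocks into 2% FBS medium at 100, 50, 25, 12.5, 6.25 and 3.125 µM (0.1% DMSO final). After 48 h, CCK-8 was added (0.5 mg/mL) for 2 h at 37 °C and OD450 read. Triplicates; IC50 fitted from mean viability.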

[7] = tested on: MCF7; test: Cell cycle arrest in human MCF7 cells assessed as accumulation at S phase at 1 uM measured after 48 hrs by propidium iodide staining based flow cytometric analysis (reference value: 63.32%); type: functional
[8] = Intrinsic clearance in rat; type: ADME
[9] = molecular target: T1, Estrogen receptor (Homo sapiens, UniProt P03372); test: Induction of ERalpha activity in human ishikawa cells assessed as induction of cell proliferation at 156 to 5000 nM measured after 3 days; type: cell-based; details: 72 h, 5 µM, dose 156-5000 nM, time 3 day
T1 sequence (P03372 whole entry): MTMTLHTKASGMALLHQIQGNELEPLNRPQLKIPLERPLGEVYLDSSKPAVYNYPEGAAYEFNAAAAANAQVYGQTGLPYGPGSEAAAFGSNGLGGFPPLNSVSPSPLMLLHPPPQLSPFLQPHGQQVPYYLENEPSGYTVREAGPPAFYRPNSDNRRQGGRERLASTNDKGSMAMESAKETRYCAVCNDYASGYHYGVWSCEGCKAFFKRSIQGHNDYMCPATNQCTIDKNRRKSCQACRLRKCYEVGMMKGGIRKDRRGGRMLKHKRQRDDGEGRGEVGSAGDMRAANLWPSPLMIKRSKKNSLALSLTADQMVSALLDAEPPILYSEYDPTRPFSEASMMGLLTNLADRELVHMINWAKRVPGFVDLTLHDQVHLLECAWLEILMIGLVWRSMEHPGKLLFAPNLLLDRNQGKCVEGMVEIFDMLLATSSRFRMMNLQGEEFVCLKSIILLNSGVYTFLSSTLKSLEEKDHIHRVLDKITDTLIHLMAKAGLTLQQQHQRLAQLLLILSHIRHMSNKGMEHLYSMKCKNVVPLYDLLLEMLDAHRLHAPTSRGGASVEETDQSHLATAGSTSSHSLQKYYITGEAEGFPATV

[10] = tested on: MCF7; test: Induction of apoptosis in human MCF7 cells assessed as early apoptotic cells at 10 uM incubated for 24 hrs by AnnexinV-FITC/propidium iodide staining based flow cytometric analysis (reference value: 0.8%); type: functional
[11] = tested on: MCF7; test: Induction of apoptosis in human MCF7 cells assessed as necrotic cells at 5 uM incubated for 24 hrs by AnnexinV-FITC/propidium iodide staining based flow cytometric analysis (reference value: 0.4%); type: functional
[12] = Lipophilicity, logD of compound; type: physicochemical; details: octanol/water
[13] = tested on: MCF7; test: Induction of apoptosis in human MCF7 cells assessed as live cells at 5 uM incubated for 24 hrs by AnnexinV-FITC/propidium iodide staining based flow cytometric analysis (reference value: 98.1%); type: functional

half-life [2]: 38.1 min | IC50 [6]: > 50 µM | CLint scaled [8]: 65.1 mL/min/kg | logD [12]: 1.67
Structure (SMILES): O=C(/C=C/CNCCOc1ccc(Oc2c(-c3ccc(F)cc3)sc3cc(O)ccc23)cc1)N1CCC1
Activity [1]: 6.4% | Activity [3]: 0.2% | Activity [4]: 42.95% | Activity [5]: 0.5% | Activity [7]: 51.43% | Activity [9]: Not Active | Activity [10]: 12.5% | Activity [11]: 0.4% | Activity [13]: 87.9%
